Test results from ChEMBL document CHEMBL4765235, “Discovery of N-[Bis(4-methoxyphenyl)methyl]-4-hydroxy-2-(pyridazin-3-yl)pyrimidine-5-carboxamide (MK-8617), an Orally Active Pan-Inhibitor of Hypoxia-Inducible Factor Prolyl Hydroxylase 1-3 (HIF PHD1-3) for the Treatment of Anemia” (J Med Chem, 2016).
The source made the active and inactive calls. The rule behind the calls is not given here.

Legend:
[1] = molecular target: Hypoxia-inducible factor 1-alpha inhibitor (Homo sapiens) (UniProt Q9NWT6); test: Inhibition of FIH (unknown origin) using 2-oxoglutarate and biotinyl-SMDESGLPQLTSYDAEVNAPIQGSRNLLQGEELLR CAD peptide as substrate preincubated for 10 mins followed by substrate addition and measured after 1 hr by RapidFire Mass spectrometry
[2] = Metabolic stability in dog liver microsomes assessed as metabolic turnover at 10 uM measured after 60 mins in presence of NADPH; assay type: ADME, Canis lupus familiaris, Microsome; conditions: read-out: Drug metabolism
In short: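 Tritiated compound incubated with liver microsomes with NADPH added; metabolic turnover monitored.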

[3] = Oral bioavailability in rhesus monkey at 1 mg/kg; assay type: ADME, organism-based, Macaca mulatta; conditions: in vivo
In short: (§1)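 Dog and rhesus monkey dosed 1 mg/kg po and 0.5 mg/kg iv. The iv vehicle was PEG200:12%HPCD:water (30:12:58 v/v/v); the po vehicle was Imwitor:Tween (1:1 w/w). Clearance was measured in plasma. Protein binding was measured in 100% serum.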

[4] = Drug metabolism in fasted bile-duct cannulated Sprague-Dawley rat urine assessed as oxidation of parent compound causing metabolite formation at 5 mg/kg, po using [3H]-labeled compound measured after 48 hrs; assay type: ADME, organism-based; conditions: in vivo
Prolyl hydroxylase EGLN2 = Prolyl hydroxylase EGLN2 (Homo sapiens, UniProt Q96KS0); test: Inhibition of FLAG-tagged full-length HIF-PHD1 (unknown origin) expressed in baculovirus infected Sf9 cells using 2-oxoglutarate and HIF1alpha biotinyl-DLDLEMLAPYIPMDDDFQL as peptide substrates preincubated for 30 mins followed by substrate addition and measured after 2 hrs by LANCE assay
[5] = Drug recovery in fasted bile-duct cannulated Sprague-Dawley rat feces assessed as metabolically unchanged parent compound by measuring radioactivity at 5 mg/kg, po using [3H]-labeled compound measured after 48 hrs; assay type: ADME, organism-based; conditions: in vivo
Cytochrome P450 2C19 = Cytochrome P450 2C19 (Homo sapiens, UniProt P33261); test: Inhibition of CYP2C19 (unknown origin); assay type: ADME
[6] = Toxicity in Sprague-Dawley rat assessed as change in hemoglobin levels at 15 mg/kg, po QD administered for 4 weeks and measured post last dose; assay type: organism-based; conditions: in vivo, 672 h
Cytochrome P450 3A4 = Cytochrome P450 3A4 (Homo sapiens, UniProt P08684); test: Inhibition of CYP3A4 (unknown origin); assay type: ADME
[7] = Oral bioavailability in rat at 2 mg/kg; assay type: ADME, organism-based; conditions: in vivo
Cytochrome P450 2C8 = molecular target: T1, Cytochrome P450 2C8 (Homo sapiens, UniProt P10632); test: Reversible inhibition of CYP2C8 (unknown origin); assay type: ADME
T1 sequence (P10632 whole entry): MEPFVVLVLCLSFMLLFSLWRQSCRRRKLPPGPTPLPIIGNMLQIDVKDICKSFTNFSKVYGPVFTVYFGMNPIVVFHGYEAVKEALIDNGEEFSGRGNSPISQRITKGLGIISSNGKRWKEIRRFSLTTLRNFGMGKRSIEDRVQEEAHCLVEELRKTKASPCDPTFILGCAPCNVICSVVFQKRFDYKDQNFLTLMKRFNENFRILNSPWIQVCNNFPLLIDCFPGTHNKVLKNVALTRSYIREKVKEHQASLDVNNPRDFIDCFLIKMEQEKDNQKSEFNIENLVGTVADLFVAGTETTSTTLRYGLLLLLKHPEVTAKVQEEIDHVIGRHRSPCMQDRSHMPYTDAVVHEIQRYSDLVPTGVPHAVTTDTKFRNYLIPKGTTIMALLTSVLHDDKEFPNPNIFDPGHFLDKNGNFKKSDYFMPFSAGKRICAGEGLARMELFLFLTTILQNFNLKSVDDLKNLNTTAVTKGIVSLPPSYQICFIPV

[8] = Cmax in Sprague-Dawley rat at 1.5 mg/kg, po administered as single dose measured at 6 hrs; assay type: ADME, organism-based; parameters: route oral, time 6 hrs, dose 1.5 mg/kg; conditions: in vivo
Rattus norvegicus = organism: Rattus norvegicus; conditions: Sprague-Dawley, dose 5-15 mg/kg
[9] = Cmax in Sprague-Dawley rat at 15 mg/kg, po administered as single dose measured at 6 hrs; assay type: ADME, organism-based; parameters: route oral, time 6 hrs, dose 15 mg/kg; conditions: in vivo
[10] = Drug metabolism in monkey liver microsomes assessed as O-demethylated metabolite formation; assay type: ADME, Macaca mulatta, Microsome; conditions: rhesus monkey
[11] = Volume of distribution at steady state in C57BL/6J mouse at 1 mg/kg, po or 0.5 mg/kg, iv; assay type: ADME, organism-based; conditions: in vivo, read-out: Vdss
In short: (§2)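 C57BL/6J mice dosed 1 mg/kg po and 0.5 mg/kg iv, both in DMSO:PEG400:water (5:40:55, v/v/v).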

[12] = Cmax in rat at 2 mg/kg, po or 1 mg/kg, iv; assay type: ADME, organism-based; parameters: dose 2 mg/kg; conditions: in vivo
[13] = Cmax in dog at 1 mg/kg, po or 0.5 mg/kg, iv; assay type: ADME, organism-based, Canis lupus familiaris; parameters: dose 1 mg/kg; conditions: in vivo
In short: (§3)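 Single-dose PK at 1 mg/kg po and 0.5 mg/kg iv. Mouse clearance is from blood; dog and rhesus clearance is from plasma. Mouse vehicle, both routes: DMSO:PEG400:water (5:40:55, v/v/v). Dog and monkey iv vehicle: PEG200:12%HPCD:water (30:12:58 v/v/v). Dog and monkey po vehicle: Imwitor:Tween (1:1 w/w).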

[14] = Volume of distribution at steady state in dog at 1 mg/kg, po or 0.5 mg/kg, iv; assay type: ADME, organism-based, Canis lupus familiaris; conditions: in vivo, read-out: Vdss
In short: as §1

[15] = In vivo inhibition of HIF-PHD2 in C57BL/6 mouse assessed as serum erythropoietin level at 1.5 mg/kg, iv measured after 4 hrs; assay type: functional
In short: (§4)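 Mouse pharmacodynamic EPO assay (MoPED). Compound dosed iv; serum EPO measured 4 hr after dosing and reported in pg/mL. Minimum effective dose is the lowest dose giving EPO elevation.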

[16] = Drug metabolism in dog liver microsomes assessed as O-demethylated metabolite formation; assay type: ADME, Canis lupus familiaris, Microsome
[17] = Drug recovery in fasted bile-duct cannulated Sprague-Dawley rat feces at 5 mg/kg, po using [3H]-labeled compound measured after 48 hrs; assay type: ADME, organism-based; conditions: in vivo
[18] = Drug recovery in fasted bile-duct cannulated Sprague-Dawley rat urine at 5 mg/kg, po using [3H]-labeled compound measured after 48 hrs; assay type: ADME, organism-based; conditions: in vivo
[19] = In vivo inhibition of HIF-PHD2 in C57BL/6 mouse assessed as serum erythropoietin level at 50 mg/kg, iv measured after 4 hrs; assay type: functional
In short: as §4

Cytochrome P450 2D6 = Cytochrome P450 2D6 (Homo sapiens, UniProt P10635); test: Inhibition of CYP2D6 (unknown origin); assay type: ADME
[20] = Metabolic stability in monkey liver microsomes assessed as metabolic turnover at 10 uM measured after 60 mins in presence of NADPH; assay type: ADME, Macaca mulatta, Microsome; conditions: rhesus monkey, read-out: Drug metabolism
In short: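 Tritiated compound incubated with rat or monkey liver microsomes supplemented with NADPH; metabolic turnover monitored.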

[21] = Cmax in C57BL/6J mouse at 1 mg/kg, po or 0.5 mg/kg, iv; assay type: ADME, organism-based; parameters: dose 1 mg/kg; conditions: in vivo
In short: as §3

[22] = Oral bioavailability in C57BL/6J mouse at 1 mg/kg; assay type: ADME, organism-based; conditions: in vivo
In short: as §2

[23] = In vivo inhibition of HIF-PHD2 in iv dosed C57BL/6 mouse assessed as minimum effective dose causing increase in serum erythropoietin levels measured after 4 hrs; assay type: functional; conditions: C57BL/6, iv, read-out: MED
In short: as §4

[24] = Drug metabolism in rat liver microsomes assessed as O-demethylated metabolite formation; assay type: ADME, Microsome
[25] = molecular target: Voltage-gated inwardly rectifying potassium channel KCNH2 (Homo sapiens, UniProt Q12809); test: Inhibition of human ERG
Sequence of Voltage-gated inwardly rectifying potassium channel KCNH2 (Q12809 whole entry): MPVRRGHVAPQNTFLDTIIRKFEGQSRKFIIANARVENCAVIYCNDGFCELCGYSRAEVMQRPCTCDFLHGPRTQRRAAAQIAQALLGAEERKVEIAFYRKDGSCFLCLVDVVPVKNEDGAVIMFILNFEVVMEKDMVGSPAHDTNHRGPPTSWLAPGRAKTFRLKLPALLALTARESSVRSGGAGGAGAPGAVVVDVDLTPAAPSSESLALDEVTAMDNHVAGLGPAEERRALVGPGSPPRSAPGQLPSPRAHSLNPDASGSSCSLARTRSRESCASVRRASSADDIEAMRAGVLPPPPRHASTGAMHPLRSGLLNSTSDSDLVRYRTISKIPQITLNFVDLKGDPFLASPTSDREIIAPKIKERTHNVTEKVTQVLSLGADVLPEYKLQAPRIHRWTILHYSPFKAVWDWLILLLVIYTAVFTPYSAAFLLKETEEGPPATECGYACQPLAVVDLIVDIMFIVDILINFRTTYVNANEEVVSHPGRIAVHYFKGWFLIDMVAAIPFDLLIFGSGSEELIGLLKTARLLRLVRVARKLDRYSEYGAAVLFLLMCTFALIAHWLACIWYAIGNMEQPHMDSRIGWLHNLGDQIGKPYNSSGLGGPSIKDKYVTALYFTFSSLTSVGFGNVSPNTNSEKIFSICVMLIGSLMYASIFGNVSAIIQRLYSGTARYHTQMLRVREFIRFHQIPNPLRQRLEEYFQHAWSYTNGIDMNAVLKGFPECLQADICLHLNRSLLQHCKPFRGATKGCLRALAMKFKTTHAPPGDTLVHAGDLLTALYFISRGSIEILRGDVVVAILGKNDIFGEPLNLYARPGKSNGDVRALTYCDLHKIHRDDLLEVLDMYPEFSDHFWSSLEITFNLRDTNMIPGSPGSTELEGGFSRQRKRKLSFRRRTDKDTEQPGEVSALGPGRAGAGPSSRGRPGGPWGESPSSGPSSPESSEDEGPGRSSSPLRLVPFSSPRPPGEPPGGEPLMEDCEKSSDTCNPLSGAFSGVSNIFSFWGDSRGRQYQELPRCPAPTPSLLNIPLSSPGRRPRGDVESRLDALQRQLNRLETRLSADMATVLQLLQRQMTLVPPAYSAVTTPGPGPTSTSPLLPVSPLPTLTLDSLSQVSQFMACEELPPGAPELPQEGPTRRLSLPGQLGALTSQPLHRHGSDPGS

Sequence of Cytochrome P450 2C19 (P33261 whole entry): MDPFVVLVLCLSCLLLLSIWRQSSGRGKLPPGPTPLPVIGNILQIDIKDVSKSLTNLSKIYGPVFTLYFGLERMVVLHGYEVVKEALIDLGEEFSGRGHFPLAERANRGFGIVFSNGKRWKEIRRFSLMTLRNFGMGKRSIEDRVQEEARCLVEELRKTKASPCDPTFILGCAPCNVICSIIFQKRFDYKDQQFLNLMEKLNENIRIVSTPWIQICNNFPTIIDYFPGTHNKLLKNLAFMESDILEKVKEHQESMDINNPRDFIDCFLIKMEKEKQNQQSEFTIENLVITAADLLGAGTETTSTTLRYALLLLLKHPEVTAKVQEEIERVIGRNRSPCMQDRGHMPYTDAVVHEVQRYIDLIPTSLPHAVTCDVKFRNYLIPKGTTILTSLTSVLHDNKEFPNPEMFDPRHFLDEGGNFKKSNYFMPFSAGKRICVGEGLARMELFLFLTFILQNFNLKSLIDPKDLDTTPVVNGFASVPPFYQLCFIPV
Sequence of Prolyl hydroxylase EGLN2 (Q96KS0 whole entry): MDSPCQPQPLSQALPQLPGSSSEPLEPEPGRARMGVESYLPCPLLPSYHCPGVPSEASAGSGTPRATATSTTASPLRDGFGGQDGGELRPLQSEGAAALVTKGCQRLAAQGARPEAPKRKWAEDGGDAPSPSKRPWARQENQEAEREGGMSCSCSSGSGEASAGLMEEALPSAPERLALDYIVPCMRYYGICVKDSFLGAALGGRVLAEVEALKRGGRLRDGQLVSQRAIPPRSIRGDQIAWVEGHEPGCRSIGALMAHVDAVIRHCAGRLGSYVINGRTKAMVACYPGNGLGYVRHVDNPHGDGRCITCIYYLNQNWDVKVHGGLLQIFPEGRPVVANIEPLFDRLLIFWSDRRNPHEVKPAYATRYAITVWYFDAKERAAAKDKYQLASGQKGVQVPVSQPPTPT
Sequence of Cytochrome P450 2D6 (P10635 whole entry): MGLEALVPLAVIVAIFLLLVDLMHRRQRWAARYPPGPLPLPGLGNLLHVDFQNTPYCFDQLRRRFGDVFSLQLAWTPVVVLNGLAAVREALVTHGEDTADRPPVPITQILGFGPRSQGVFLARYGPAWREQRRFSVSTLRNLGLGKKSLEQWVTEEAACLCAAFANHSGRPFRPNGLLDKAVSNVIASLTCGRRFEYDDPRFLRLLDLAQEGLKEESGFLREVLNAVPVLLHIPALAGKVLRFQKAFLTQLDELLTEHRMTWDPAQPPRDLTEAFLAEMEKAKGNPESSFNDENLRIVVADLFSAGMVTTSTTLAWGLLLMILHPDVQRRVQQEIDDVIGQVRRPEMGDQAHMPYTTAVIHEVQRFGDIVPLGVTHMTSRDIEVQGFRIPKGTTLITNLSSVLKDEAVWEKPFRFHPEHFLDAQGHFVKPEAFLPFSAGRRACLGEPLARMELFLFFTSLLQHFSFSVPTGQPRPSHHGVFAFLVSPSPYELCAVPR
Sequence of Cytochrome P450 3A4 (P08684 whole entry): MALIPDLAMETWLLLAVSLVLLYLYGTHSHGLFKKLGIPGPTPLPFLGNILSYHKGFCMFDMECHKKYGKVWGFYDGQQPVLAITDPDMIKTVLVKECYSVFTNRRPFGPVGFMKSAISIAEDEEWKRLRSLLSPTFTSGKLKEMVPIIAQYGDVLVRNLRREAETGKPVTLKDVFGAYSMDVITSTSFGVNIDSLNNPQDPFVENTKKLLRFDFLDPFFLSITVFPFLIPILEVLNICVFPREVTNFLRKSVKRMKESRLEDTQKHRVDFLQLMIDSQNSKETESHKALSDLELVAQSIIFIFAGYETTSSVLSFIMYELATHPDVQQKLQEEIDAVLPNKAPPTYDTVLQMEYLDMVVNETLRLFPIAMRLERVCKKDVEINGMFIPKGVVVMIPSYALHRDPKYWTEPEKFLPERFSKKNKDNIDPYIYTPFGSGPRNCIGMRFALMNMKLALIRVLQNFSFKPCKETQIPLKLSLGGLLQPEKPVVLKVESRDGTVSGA

In the case of COc1ccc(C(NC(=O)c2cnc(-c3cccnn3)nc2O)c2ccc(OC)cc2)cc1, the IC50 [1] is reported as 18 µM, the metabolised at 1 h, 10 µM [2] is reported as < 10% and the bioavailability [3] is reported as 52%. For the same molecule, the Drug metabolism [4] was “Metabolite_Detected”, the IC50 (Prolyl hydroxylase EGLN2) was 0.001 µM and the Drug recovery [5] was 90%. For the same molecule, the IC50 (Cytochrome P450 2C19) was > 60 µM, the Activity [6] was 7.6 g/dL and the IC50 (Cytochrome P450 3A4) was > 60 µM. It also gave a bioavailability [7] of 36%, an IC50 (Cytochrome P450 2C8) of 1.6 µM and a Cmax [8] of 6.8 µM. For the same molecule, the inhibition (Rattus norvegicus) was “Active”, the Cmax [9] was 30 µM and the Drug metabolism [10] was “Metabolite_Detected”. It also gave a Vd [11] of 0.13 L/kg, a Cmax [12] of 11 µM and a Cmax [13] of 18 µM. The Vd [14] was 0.12 L/kg, the Activity [15] was 360 pg/mL and the Drug metabolism [16] was “Metabolite_Detected”. The Drug recovery [17] was 39%, the Drug recovery [18] was 26% and the Activity [19] was 18000 pg/mL. The IC50 (Cytochrome P450 2D6) was > 60 µM, the metabolised at 1 h, 10 µM [20] was < 10% and the Cmax [21] was 8.4 µM. For the same molecule, the bioavailability [22] was 6.3%, the minimal effective dose [23] was 1.5 mg/kg and the Drug metabolism [24] was “Metabolite_Detected”. For the same molecule, the IC50 [25] was > 30 µM.
